38 variants from the RNAGym collection of RNA variant scans (doi:10.1038/s41586-018-0170-7) can be followed below.

Sequences and labels used below:
B1: tRNA (parent)
chain: GUUCCGUUGGCGUAAUGGUAACGCGUCUCCCUCCUAAGGAGAAGACUGCGGGUUCGAGUCCCGUACGGAACG

In this data set the parent is B1. The data set can be described thus: yeast fitness, log relative to wild type (ln ratio); higher = fitter; tRNA-Arg(CCU), competitive growth, 37 C, 1 M NaCl. An outline of the steps: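 For each genotype, fitness is defined as the natural log of its generation number over the wild type's. The tRNA-Arg(CCU) variant library was on a HIS3 centromeric plasmid in BY4742 with the chromosomal gene removed, and pools were first grown 4 generations in SC-HIS at 30 °C and then ~6.5 generations (~26.5 h) in SC-HIS 1M NaCl at 37 °C. Generations were calculated from OD-scaled log2 output/input frequency, weighted by inverse variance across replicates, using counts from 125 bp paired-end Illumina sequencing.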
Turning to GCUCCAUUGGCGUAAUGGUAACGCGUUUCCCUCCUAAGGAGACGACUGCGGGUUCGAGUCCCGUAUGGAGUG [U2C G6A C27U A43C C66U A70G C71U], the “yeast fitness (ln)” value was -0.101.
The result for ACUCCAUUGGCGUAAUGGUAACGCGUCUCCCUCCUAAGGAGAAGAUUGCGGGUUCGAGUCCCGUAAGGAGUG [G1A U2C G6A C46U C66A A70G C71U] reads -0.105; that for AUUCCGUUGGCGUAAUGGUAACGCGUUUCCCUCCUAAGGAGAAGAUUGCGGGUUCGAGUCCCGUAAGGGGUG [G1A C27U C46U C66A A69G A70G C71U], -0.193.
GGUCCAUUGGCGUAAUGGUAACGCGUCUCCCUCCUAAGGAGAAGACUGCGGGUUCGAGUCCCGUAAGGAAUG [U2G G6A C66A C71U]: the “yeast fitness (ln)” value is -0.139.
Turning to GCUCCGUUGGCGUAAUGGUAACGCGUCUCCCUCCUAAGGAGAAGAUUGCGGGUUCGAGUCCCGUAUGGGGCG [U2C C46U C66U A69G A70G], the “yeast fitness (ln)” value was -0.02.
The result for ACUCCGUUGGCGUAAUGGUAACGCGUUUCCCUCCUAAGGAGAAGAUUGCGGGUUCGAGUCCCGUAUGGAACG [G1A U2C C27U C46U C66U] reads -0.144; that for ACUCCGUUGGCGUAAUGGUAACGCGUCUCCCUCCUAAGGAGAAGACUGCGGGUUCGAGUCCCGUACGGAGCG [G1A U2C A70G], -0.0111.
The result for GCUCCUUUGGCGUAAUGGUAACGCGUUUCCCUCCUAAGGAGACGAUUGCGGGUUCGAGUCCCGUAUGGAUCG [U2C G6U C27U A43C C46U C66U A70U] reads -0.173; that for GUUCCUUUGGCGUAAUGGUAACGCGUCUCCCUCCUAAGGAGACGAUUGCGGGUUCGAGUCCCGUACGGGGUG [G6U A43C C46U A69G A70G C71U], -0.308; that for GUUCCAUUGGCGUAAUGGUAACGCGUCUCCCUCCUAAGGAGAAGAUUGCGGGUUCGAGUCCCGUAAGGAGUG [G6A C46U C66A A70G C71U], -0.169.
The result for GGUCCAUUGGCGUAAUGGUAACGCGUCUCCCUCCUAAGGAGACGACUGCGGGUUCGAGUCCCGUACGGGUCG [U2G G6A A43C A69G A70U] reads -0.171.
For AUUCCGUUGGCGUAAUGGUAACGCGUUUCCCUCCUAAGGAGACGACUGCGGGUUCGAGUCCCGUAUGGAGCG [G1A C27U A43C C66U A70G], the “yeast fitness (ln)” value is -0.333.
Consider ACUCCGUUGGCGUAAUGGUAACGCGUCUCCCUCCUAAGGAGAAGAUUGCGGGUUCGAGUCCCGUACGGAGCG [G1A U2C C46U A70G], for which the “yeast fitness (ln)” value was -0.014.
Take GGUCCAUUGGCGUAAUGGUAACGCGUCUCCCUCCUAAGGAGACGAUUGCGGGUUCGAGUCCCGUAUGGGGUG [U2G G6A A43C C46U C66U A69G A70G C71U]: the “yeast fitness (ln)” value is -0.229.
The result for AGUCCGUUGGCGUAAUGGUAACGCGUUUCCCUCCUAAGGAGAAGAUUGCGGGUUCGAGUCCCGUACGGGUUG [G1A U2G C27U C46U A69G A70U C71U] reads -0.18; that for GCUCCUUUGGCGUAAUGGUAACGCGUUUCCCUCCUAAGGAGACGACUGCGGGUUCGAGUCCCGUAUGGAGCG [U2C G6U C27U A43C C66U A70G], -0.366; that for AUUCCUUUGGCGUAAUGGUAACGCGUUUCCCUCCUAAGGAGACGACUGCGGGUUCGAGUCCCGUACGGAAUG [G1A G6U C27U A43C C71U], -0.352.
Take ACUCCGUUGGCGUAAUGGUAACGCGUUUCCCUCCUAAGGAGACGACUGCGGGUUCGAGUCCCGUACGGAUCG [G1A U2C C27U A43C A70U]: the “yeast fitness (ln)” value is -0.111.
Under AGUCCAUUGGCGUAAUGGUAACGCGUUUCCCUCCUAAGGAGACGAUUGCGGGUUCGAGUCCCGUACGGAGCG [G1A U2G G6A C27U A43C C46U A70G] stands -0.224; under AUUCCUUUGGCGUAAUGGUAACGCGUCUCCCUCCUAAGGAGAAGACUGCGGGUUCGAGUCCCGUAAGGAACG [G1A G6U C66A], -0.0927; under AUUCCGUUGGCGUAAUGGUAACGCGUUUCCCUCCUAAGGAGACGAUUGCGGGUUCGAGUCCCGUAUGGAUCG [G1A C27U A43C C46U C66U A70U], -0.173.
Turning to AUUCCGUUGGCGUAAUGGUAACGCGUUUCCCUCCUAAGGAGAAGAUUGCGGGUUCGAGUCCCGUAUGGAUUG [G1A C27U C46U C66U A70U C71U], the “yeast fitness (ln)” value was -0.283.
The result for GUUCCAUUGGCGUAAUGGUAACGCGUCUCCCUCCUAAGGAGACGACUGCGGGUUCGAGUCCCGUACGGGUUG [G6A A43C A69G A70U C71U] reads -0.429.
Under ACUCCGUUGGCGUAAUGGUAACGCGUCUCCCUCCUAAGGAGACGAUUGCGGGUUCGAGUCCCGUACGGAACG [G1A U2C A43C C46U] stands -0.00932.
As for AGUCCGUUGGCGUAAUGGUAACGCGUUUCCCUCCUAAGGAGACGACUGCGGGUUCGAGUCCCGUAUGGAAUG [G1A U2G C27U A43C C66U C71U], the “yeast fitness (ln)” value is -0.452.
As for GUUCCGUUGGCGUAAUGGUAACGCGUUUCCCUCCUAAGGAGAAGAUUGCGGGUUCGAGUCCCGUAUGGGACG [C27U C46U C66U A69G], the “yeast fitness (ln)” value is -0.521.
As to ACUCCUUUGGCGUAAUGGUAACGCGUCUCCCUCCUAAGGAGAAGAUUGCGGGUUCGAGUCCCGUAUGGAUUG [G1A U2C G6U C46U C66U A70U C71U], the “yeast fitness (ln)” value is -0.203.
The result for AGUCCUUUGGCGUAAUGGUAACGCGUCUCCCUCCUAAGGAGACGACUGCGGGUUCGAGUCCCGUAUGGAGCG [G1A U2G G6U A43C C66U A70G] reads -0.271; that for GUUCCAUUGGCGUAAUGGUAACGCGUCUCCCUCCUAAGGAGACGAUUGCGGGUUCGAGUCCCGUACGGGGUG [G6A A43C C46U A69G A70G C71U], -0.241; that for AGUCCGUUGGCGUAAUGGUAACGCGUCUCCCUCCUAAGGAGACGAUUGCGGGUUCGAGUCCCGUACGGAUUG [G1A U2G A43C C46U A70U C71U], -0.00171.
Regarding ACUCCAUUGGCGUAAUGGUAACGCGUUUCCCUCCUAAGGAGACGAUUGCGGGUUCGAGUCCCGUAUGGAAUG [G1A U2C G6A C27U A43C C46U C66U C71U], the “yeast fitness (ln)” value was -0.128.
Under GUUCCAUUGGCGUAAUGGUAACGCGUUUCCCUCCUAAGGAGAAGAUUGCGGGUUCGAGUCCCGUACGGGACG [G6A C27U C46U A69G] stands -0.183; under AUUCCUUUGGCGUAAUGGUAACGCGUUUCCCUCCUAAGGAGAAGACUGCGGGUUCGAGUCCCGUAUGGAGUG [G1A G6U C27U C66U A70G C71U], -0.38.
On to GCUCCAUUGGCGUAAUGGUAACGCGUCUCCCUCCUAAGGAGACGAUUGCGGGUUCGAGUCCCGUAUGGAACG [U2C G6A A43C C46U C66U], for which the “yeast fitness (ln)” value was -0.0992.
Under GCUCCAUUGGCGUAAUGGUAACGCGUCUCCCUCCUAAGGAGACGAUUGCGGGUUCGAGUCCCGUACGGAACG [U2C G6A A43C C46U] stands -0.0201.
Regarding AGUCCAUUGGCGUAAUGGUAACGCGUCUCCCUCCUAAGGAGACGACUGCGGGUUCGAGUCCCGUAAGGGGUG [G1A U2G G6A A43C C66A A69G A70G C71U], the “yeast fitness (ln)” value is -0.253.
Under GUUCCUUUGGCGUAAUGGUAACGCGUUUCCCUCCUAAGGAGACGACUGCGGGUUCGAGUCCCGUAUGGGAUG [G6U C27U A43C C66U A69G C71U] stands -0.395; under AGUCCGUUGGCGUAAUGGUAACGCGUCUCCCUCCUAAGGAGACGAUUGCGGGUUCGAGUCCCGUACGGAUCG [G1A U2G A43C C46U A70U], -0.163.
